Laboratory results from ChEMBL document CHEMBL4699389, “Design and synthesis of a bivalent probe targeting the putative mu opioid receptor and chemokine receptor CXCR4 heterodimer” (RSC Med Chem, 2020).
Active and inactive are the calls of the source. The calls are words filed in the database; no cut-off is given here.

Columns and labels:
[1] = biological target: T1, C-X-C chemokine receptor type 4 (Homo sapiens, UniProt P61073); assay: Antagonist activity at CXCR4 (unknown origin) expressed in HOS cells assessed as decrease in SDF1-induced calcium influx incubated for 15 mins followed by SDF1 stimulation and measured after 90 sec by Fluo-4AM dye based fluorescence assay; assay type: functional, cell-based
T1 sequence (P61073 whole entry): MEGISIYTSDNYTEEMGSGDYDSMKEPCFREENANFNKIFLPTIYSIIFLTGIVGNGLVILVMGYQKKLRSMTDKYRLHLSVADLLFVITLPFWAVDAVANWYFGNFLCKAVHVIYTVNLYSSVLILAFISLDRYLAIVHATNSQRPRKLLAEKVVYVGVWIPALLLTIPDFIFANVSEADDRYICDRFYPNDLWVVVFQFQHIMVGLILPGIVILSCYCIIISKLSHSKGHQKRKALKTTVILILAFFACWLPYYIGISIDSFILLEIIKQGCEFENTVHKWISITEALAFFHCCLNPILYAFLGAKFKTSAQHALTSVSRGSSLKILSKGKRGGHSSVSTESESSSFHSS
In short: (§1)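 Gqi5-transfected cells, 48 h post-transfection, loaded with fluo-4 AM/probenecid for 45 min. Pre-incubated 15 min with compound at varying concentrations, then agonist added: SDF-1 for CXCR4-HOS, DAMGO for MOR-CHO. RFU read for 90 s on FlexStation3. IC50 from peak values by non-linear regression. Triplicate doses, at least 4 repeats.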

[2] = biological target: T2, Mu-type opioid receptor (Mus musculus, UniProt P42866); assay: Displacement of [3H]-NLX from mouse MOR expressed in CHO cells incubated for 1.5 hrs by radioligand binding assay; assay type: cell-based
T2 sequence (P42866 whole entry): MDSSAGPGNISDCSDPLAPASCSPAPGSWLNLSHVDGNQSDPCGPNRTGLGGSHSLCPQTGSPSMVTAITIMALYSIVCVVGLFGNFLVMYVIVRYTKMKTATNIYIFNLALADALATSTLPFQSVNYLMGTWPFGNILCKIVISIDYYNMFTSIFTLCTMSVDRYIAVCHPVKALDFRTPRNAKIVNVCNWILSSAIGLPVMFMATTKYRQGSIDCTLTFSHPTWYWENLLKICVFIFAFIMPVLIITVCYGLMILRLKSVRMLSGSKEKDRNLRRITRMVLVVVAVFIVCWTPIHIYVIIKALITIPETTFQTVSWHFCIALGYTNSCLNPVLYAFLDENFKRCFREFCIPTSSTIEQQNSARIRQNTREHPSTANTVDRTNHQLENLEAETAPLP

[3] = biological target: Mu-type opioid receptor (Mus musculus) (UniProt P42866); assay: Agonist activity at mouse MOR expressed in CHO cells assessed as increase in calcium influx incubated for 15 mins by Fluo-4AM dye based fluorescence assay; assay type: functional, cell-based
Sequence of Mu-type opioid receptor (Mus musculus) (P42866 whole entry): as above
In short: (§2)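 Cells transiently transfected with Gqi5 (Lipofectamine 2000), plated at […] per well and grown to confluence. At 48 h post-transfection, loaded with fluo-4 AM plus probenecid in HBSS-HEPES-Ca-Mg buffer for 45 min. Ligands tested alone at 0.3 nM to 3 μM. Ca²⁺ followed as RFU for 90 s on FlexStation3. Triplicate doses, at least 4 repeats.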

[4] = biological target: T2, Mu-type opioid receptor; assay: Antagonist activity at mouse MOR expressed in CHO cells assessed as decrease in DAMGO-induced calcium influx incubated for 15 mins followed by DAMGO stimulation and measured after 90 sec by Fluo-4AM dye based fluorescence assay; assay type: functional, cell-based; in short: as §1
[5] = biological target: T1, C-X-C chemokine receptor type 4; assay: Binding affinity to CXCR4 (unknown origin) expressed in CHO cells incubated for 40 mins by immunofluorescence assay; assay type: cell-based
In short: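 Trypsinized CHO-CXCR4 cells (5×10⁵ per well) in FACS buffer (0.5% BSA, 0.05% azide in PBS). Incubated 40 min on ice with mouse anti-human CD184 (1:2000) plus graded compound concentrations, then with anti-mouse IgG-FITC (1:1000) for 30 min on ice. IC50 from at least three independent experiments.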

[6] = biological target: T1, C-X-C chemokine receptor type 4; assay: Agonist activity at […] (unknown origin) expressed in HOS cells assessed as increase in calcium influx incubated for 15 mins by Fluo-4AM dye based fluorescence assay; assay type: functional, cell-based; in short: as §2

SMILES	IC50 [1] [nM]	Ki [2] [nM]	Activity [3]	IC50 [4] [nM]	IC50 [5] [nM]	Activity [6]
CC1(C)CN2C(CS/C(=N\[C@H]3CC[C@H](CNC(=O)COCC(=O)NCCCCCCNC(=O)COCC(=O)N[C@@H]4CC[C@@]5(O)[C@H]6Cc7ccc(O)c8c7[C@@]5(CCN6CC5CC5)[C@H]4O8)CC3)NC3CCCCC3)=CSC2=N1	3300	25.4	inactive	61.9	17200	inactive
CNC(=O)COCC(=O)NCCCCCCNC(=O)COCC(=O)NC[C@H]1CC[C@H](/N=C(/NC2CCCCC2)SCC2=CSC3=NC(C)(C)CN23)CC1	78300				74000	inactive
CNC(=O)COCC(=O)NCCCCCCNC(=O)COCC(=O)N[C@@H]1CC[C@@]2(O)[C@H]3Cc4ccc(O)c5c4[C@@]2(CCN3CC2CC2)[C@H]1O5		2	inactive	133		inactive
